Experimental data collected from several papers.
Compare with care: the assays were run in different laboratories. ≈ marks a conversion by molar mass, not a printed value.

SMILES	target or system	observed	technique	strain	time	quantity	result
OC(Cn1cncn1)(Cn1cncn1)c1ccc(F)cc1F	Candida albicans	microbial growth	broth dilution	ATCC60193	–	MIC	2 µg/mL (≈ 6.53 µM)
Cc1cnc(NC(=O)/C=C/c2cccs2)nc1	Candida albicans	microbial growth	–	–	48 h	MIC80	25 µM (≈ 6.13 µg/mL)
N.N.[Cl][Pt][Cl]	CCD 19Lu	cell growth or viability	MTT	–	72 h	IC50	56.1 µM
CC(=O)N1CCN(c2ccc(OCC3COC(Cn4ccnc4)(c4ccc(Cl)cc4Cl)O3)cc2)CC1 (centres unmarked)	Candida albicans	microbial killing	broth dilution	58288	48 h	MFC	> 64 µM
O=c1ccc2nc3ccc(OCc4ccc([N+](=O)[O-])o4)cc3oc-2c1	Enterococcus faecium	microbial growth	–	–	24 h	MIC	> 32 µg/mL
OC(Cn1cncn1)(Cn1cncn1)c1ccc(F)cc1F	Candida albicans	microbial killing	broth dilution	SP3903	48 h	MFC	> 64 µM
O=C(CCc1ccccc1)Nc1ncccn1	Candida albicans	microbial growth	–	–	48 h	MIC80	> 100 µM
O=c1ccc2nc3ccc(O)cc3oc-2c1	Enterococcus faecium	microbial growth	–	–	24 h	MIC	> 32 µg/mL
